Results: ChEMBL document CHEMBL1122071, “Avermectin acyl derivatives with anthelmintic activity” (1982)

Tests used:
Format in all cases: functional
[1] = system: Trichostrongylus colubriformis; assay: Anthelmintic efficacy against Trichostrongylus colubriformis (T.c) in sheep at dose of 0.25 mg/kg administered orally; details: route oral
Procedure, shortened: (§1)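 Lambs experimentally infected with mixed gastrointestinal nematodes (H. contortus, O. circumcincta, T. axei, T. colubriformis, C. oncophora, Oe. columbianum) were dosed orally, 1–3 sheep per dose. An untreated infected group of 6 was included, with worm burdens given as the geometric mean number of worms per lamb. Efficacy was scored against adult and, where listed, EL4 stages.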

[2] = system: Trichostrongylus colubriformis; assay: Anthelmintic efficacy against Trichostrongylus colubriformis (T.c) in sheep at dose of 0.15 mg/kg administered orally; details: route oral; procedure, shortened: as §1
[3] = system: Oesophagostomum columbianum; assay: Anthelmintic efficacy against Oseophagostomum columbianum (Oe. c) in sheep at dose of 0.15 mg/kg administered orally; details: route oral; procedure, shortened: as §1
Cooperia oncophora [4] = assay: Anthelmintic efficacy against adult Cooperia oncopphora (C.o) in sheep at dose of 0.25 mg/kg administered orally; details: route oral; procedure, shortened: as §1
Trichostrongylus axei [5] = assay: Anthelmintic efficacy against Trichostrongylus axei (T.a) in sheep at dose of 0.25 mg/kg administered orally; details: route oral; procedure, shortened: as §1
Trichostrongylus axei [6] = assay: Anthelmintic efficacy against Trichostrongylus axei (T.a) in sheep at dose of 0.15 mg/kg administered orally; details: route oral; procedure, shortened: as §1
[7] = system: Trichostrongylus colubriformis; assay: Minimal dose necessary to eliminate > 83% of Trichostrongylus colubriformis infection in gerbils
[8] = system: Teladorsagia circumcincta; assay: Anthelmintic efficacy against adult Ostertagia circumcincta (O. c) in sheep at dose of 0.25 mg/kg administered orally; details: route oral; procedure, shortened: as §1
[9] = system: Teladorsagia circumcincta; assay: Anthelmintic efficacy against immature (EL4) Ostertagia circumcincta (O. c) in sheep at dose of 0.15 mg/kg administered orally; 20-59%
Haemonchus contortus [10] = assay: Anthelmintic efficacy against adult Haemonchus contortus (H.c) in sheep at dose of 0.15 mg/kg administered orally; details: route oral; procedure, shortened: as §1
Cooperia oncophora [11] = assay: Anthelmintic efficacy against adult Cooperia oncopphora (C.o) in sheep at dose of 0.15 mg/kg administered orally; details: route oral; procedure, shortened: as §1
[12] = system: Oesophagostomum columbianum; assay: Anthelmintic efficacy against Oseophagostomum columbianum (Oe. c) in sheep at dose of 0.25 mg/kg administered orally; details: route oral; procedure, shortened: as §1
[13] = system: Teladorsagia circumcincta; assay: Anthelmintic efficacy against adult (EL4) Ostertagia circumcincta (O. c) in sheep at dose of 0.15 mg/kg administered orally; details: route oral; procedure, shortened: as §1
Haemonchus contortus [14] = assay: Anthelmintic efficacy against adult Haemonchus contortus (H.c) in sheep at dose of 0.25 mg/kg administered orally; details: route oral; procedure, shortened: as §1
Haemonchus contortus [15] = assay: Anthelmintic efficacy against immature (EL4) Haemonchus contortus (H.c) in sheep at dose of 0.05 mg/kg administered orally; details: route oral
Procedure, shortened: (§2)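 Lambs were experimentally infected with mixed gastrointestinal nematodes: Haemonchus contortus, Ostertagia circumcincta, Trichostrongylus axei, T. colubriformis, Cooperia oncophora and Oesophagostomum columbianum. Dosing was oral, in mg/kg, with 3 sheep per dose group. An untreated infected group of 6 sheep served as reference, with worm burdens given as the geometric mean per lamb. Immature (EL4) and adult worms were scored separately.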

Cooperia oncophora [16] = assay: Anthelmintic efficacy against adult Cooperia oncopphora (C.o) in sheep at dose of 0.05 mg/kg administered orally; details: route oral; procedure, shortened: as §2
Cooperia oncophora [17] = assay: Anthelmintic efficacy against adult Cooperia oncopphora (C.o) in sheep at dose of 0.1 mg/kg administered orally; details: route oral; procedure, shortened: as §2
[18] = system: Oesophagostomum columbianum; assay: Anthelmintic efficacy against Oseophagostomum columbianum (Oe. c) in sheep at dose of 0.025 mg/kg administered orally; details: route oral; procedure, shortened: as §2
Cooperia oncophora [19] = assay: Anthelmintic efficacy against immature (EL4) Cooperia oncopphora (C.o) in sheep at dose of 0.025 mg/kg administered orally; 0-19%; procedure, shortened: as §2
[20] = system: Teladorsagia circumcincta; assay: Anthelmintic efficacy against […] (EL4) Ostertagia circumcincta (O. c) in sheep at dose of 0.025 mg/kg administered orally; 60-89%; procedure, shortened: as §2
Trichostrongylus axei [21] = assay: Anthelmintic efficacy against Trichostrongylus axei (T.a) in sheep at dose of 0.025 mg/kg administered orally; 60-89%; procedure, shortened: as §2
Trichostrongylus axei [22] = assay: Anthelmintic efficacy against Trichostrongylus axei (T.a) in sheep at dose of 0.1 mg/kg administered orally; details: route oral; procedure, shortened: as §1
[23] = system: Teladorsagia circumcincta; assay: Anthelmintic efficacy against immature (EL4) Ostertagia circumcincta (O. c) in sheep at dose of 0.05 mg/kg administered orally; details: route oral; procedure, shortened: as §2
Haemonchus contortus [24] = assay: Anthelmintic efficacy against immature (EL4) Haemonchus contortus (H.c) in sheep at dose of 0.1 mg/kg administered orally; details: route oral; procedure, shortened: as §2
[25] = system: Teladorsagia circumcincta; assay: Anthelmintic efficacy against adult Ostertagia circumcincta (O. c) in sheep at dose of 0.05 mg/kg administered orally; details: route oral; procedure, shortened: as §2
[26] = system: Teladorsagia circumcincta; assay: Anthelmintic efficacy against immature (EL4) Ostertagia circumcincta (O. c) in sheep at dose of 0.1 mg/kg administered orally; details: route oral; procedure, shortened: as §2
[27] = system: Oesophagostomum columbianum; assay: Anthelmintic efficacy against Oseophagostomum columbianum (Oe. c) in sheep at dose of 0.1 mg/kg administered orally; details: route oral; procedure, shortened: as §1
[28] = system: Oesophagostomum columbianum; assay: Anthelmintic efficacy against Oseophagostomum columbianum (Oe. c) in sheep at dose of 0.05 mg/kg administered orally; details: route oral; procedure, shortened: as §2
[29] = system: Teladorsagia circumcincta; assay: Anthelmintic efficacy against immature (EL4) Ostertagia circumcincta (O. c) in sheep at dose of 0.025 mg/kg administered orally; 20-59%; procedure, shortened: as §2
Haemonchus contortus [30] = assay: Anthelmintic efficacy against adult Haemonchus contortus (H.c) in sheep at dose of 0.1 mg/kg administered orally; details: route oral; procedure, shortened: as §1
Haemonchus contortus [31] = assay: Anthelmintic efficacy against adult Haemonchus contortus (H.c) in sheep at dose of 0.025 mg/kg administered orally; details: route oral; procedure, shortened: as §2
[32] = system: Trichostrongylus colubriformis; assay: Anthelmintic efficacy against Trichostrongylus colubriformis (T.c) in sheep at dose of 0.1 mg/kg administered orally; details: route oral; procedure, shortened: as §2
Cooperia oncophora [33] = assay: Anthelmintic efficacy against immature (EL4) Cooperia oncopphora (C.o) in sheep at dose of 0.1 mg/kg administered orally; details: route oral; procedure, shortened: as §2
Haemonchus contortus [34] = assay: Anthelmintic efficacy against immature (EL4) Haemonchus contortus (H.c) in sheep at dose of 0.025 mg/kg administered orally; details: route oral; procedure, shortened: as §2
Cooperia oncophora [35] = assay: Anthelmintic efficacy against adult Cooperia oncopphora (C.o) in sheep at dose of 0.025 mg/kg administered orally; 20-59%; procedure, shortened: as §2
[36] = system: Trichostrongylus colubriformis; assay: Anthelmintic efficacy against Trichostrongylus colubriformis (T.c) in sheep at dose of 0.025 mg/kg administered orally; 60-89%; procedure, shortened: as §2
[37] = system: Trichostrongylus colubriformis; assay: Anthelmintic efficacy against Trichostrongylus colubriformis (T.c) in sheep at dose of 0.05 mg/kg administered orally; details: route oral; procedure, shortened: as §2
Trichostrongylus axei [38] = assay: Anthelmintic efficacy against Trichostrongylus axei (T.a) in sheep at dose of 0.05 mg/kg administered orally; details: route oral; procedure, shortened: as §2
[39] = system: Teladorsagia circumcincta; assay: Anthelmintic efficacy against adult Ostertagia circumcincta (O. c) in sheep at dose of 0.1 mg/kg administered orally; details: route oral; procedure, shortened: as §1
Cooperia oncophora [40] = assay: Anthelmintic efficacy against immature (EL4) Cooperia oncopphora (C.o) in sheep at dose of 0.05 mg/kg administered orally; details: route oral; procedure, shortened: as §2
Haemonchus contortus [41] = assay: Anthelmintic efficacy against adult Haemonchus contortus (H.c) in sheep at dose of 0.05 mg/kg administered orally; details: route oral; procedure, shortened: as §2

CC[C@H](C)[C@H]1O[C@]2(C=C[C@@H]1C)C[C@@H]1C[C@@H](C/C=C(\C)[C@@H](O[C@H]3C[C@@H](OC)[C@@H](O[C@H]4C[C@@H](OC)[C@@H](OC(C)=O)[C@H](C)O4)[C@H](C)O3)[C@@H](C)/C=C/C=C3\CO[C@@H]4[C@H](OC(C)=O)C(C)=C[C@@H](C(=O)O1)[C@]34O)O2
Efficacy [1]: >90% | Efficacy [2]: >90% | Efficacy [3]: >90% | Efficacy (Cooperia oncophora [4]): >90% | Efficacy (Trichostrongylus axei [5]): >90% | Efficacy (Trichostrongylus axei [6]): >90% | Dose [7]: 0.25 mg/kg | Efficacy [8]: >90% | Efficacy [9]: 20% | Efficacy (Haemonchus contortus [10]): >90% | Efficacy (Cooperia oncophora [11]): >90% | Efficacy [12]: >90% | Efficacy [13]: >90% | Efficacy (Haemonchus contortus [14]): >90%

CC[C@H](C)[C@H]1O[C@]2(C=C[C@@H]1C)C[C@@H]1C[C@@H](C/C=C(\C)[C@@H](O[C@H]3C[C@H](OC)[C@@H](O[C@H]4C[C@H](OC)[C@@H](O)[C@H](C)O4)[C@H](C)O3)[C@@H](C)/C=C/C=C3\CO[C@@H]4[C@H](O)C(C)=C[C@@H](C(=O)O1)[C@]34O)O2 [ABAMECTIN COMPONENT B1A]
Efficacy (Haemonchus contortus [15]): >90% | Efficacy (Cooperia oncophora [16]): >90% | Efficacy (Cooperia oncophora [17]): >90% | Efficacy [18]: >90% | Efficacy (Cooperia oncophora [19]): 0% | Efficacy [20]: 60% | Efficacy (Trichostrongylus axei [21]): 60% | Efficacy (Trichostrongylus axei [22]): >90% | Efficacy [23]: >90% | Efficacy (Haemonchus contortus [24]): >90% | Efficacy [25]: >90% | Efficacy [26]: >90% | Efficacy [27]: >90% | Efficacy [28]: >90% | Dose [7]: 0.025 mg/kg | Efficacy [29]: 20% | Efficacy (Haemonchus contortus [30]): >90% | Efficacy (Haemonchus contortus [31]): >90% | Efficacy [32]: >90% | Efficacy (Cooperia oncophora [33]): >90% | Efficacy (Haemonchus contortus [34]): >90% | Efficacy (Cooperia oncophora [35]): 20% | Efficacy [36]: 60% | Efficacy [37]: >90% | Efficacy (Trichostrongylus axei [38]): >90% | Efficacy [39]: >90% | Efficacy (Cooperia oncophora [40]): >90% | Efficacy (Haemonchus contortus [41]): >90%
